ChEMBL document CHEMBL4765446, “Synthesis of ticagrelor analogues belonging to 1,2,3-triazolo[4,5-d]pyrimidines and study of their antiplatelet and antibacterial activity” (2020)
In brackets after ≈: the same amount, converted by molar mass.

Assays:
[1] = system: Staphylococcus aureus; experiment: Antibacterial activity against methicillin-resistant Staphylococcus aureus BAA-1556 by broth microdilution method; format: functional
Summary of the method: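 Single colony from Brain Heart Infusion agar grown overnight in BHI broth, aerobic, 37 °C, 190 rpm. Diluted 100-fold in Mueller-Hinton broth, grown to exponential phase. About 5.10^5 CFU/ml then incubated with or without a range of concentrations, vehicle 1% DMSO. Growth read as OD600. MIC per EUCAST is the lowest concentration with no visible growth, i.e. ΔOD600 versus blank (medium + 1% DMSO) equal to zero.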

[2] = system: Plasma; experiment: Antiplatelet activity in human platelet-rich plasma assessed as inhibition of ADP-induced platelet aggregation at 1.8 uM preincubated for 10 mins followed by ADP addition and measured for 10 mins by light transmission aggregometry relative to control; format: functional; conditions: time 20 min
Summary of the method: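 Citrated (3.2%) venous blood from drug-free healthy volunteers aged 20–40 years; PRP from 100 × g 15 min spin, adjusted to 250000/µl with autologous PPP (800 × g 15 min). Compound or vehicle (1% DMSO) preincubated 10 min, then stirring at 1200 rpm, 37 °C, and ADP 10 µM added. Aggregation followed 10 min; AUC expressed as fold-inhibition vs vehicle, mean ± S.D., n = 4–21 donors, Wilcoxon paired test.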

Structure (SMILES) | MIC [1] [µM] | fold change (FC) [2]
CCSc1nc(N[C@@H]2C[C@H]2c2ccc(F)c(F)c2)c2nnn(C)c2n1 | > 200 | 0.97
CCn1nnc2c(N[C@@H]3C[C@H]3c3ccc(F)c(F)c3)nc(SC)nc21 | > 200 | 0.87
CCCSc1nc(N[C@@H]2C[C@H]2c2ccccc2)c2nnn([C@@H]3C[C@H](OCCO)[C@@H](O)[C@H]3O)c2n1 | > 200 | 3.1
CCCSc1nc(N)c2nnn([C@@H]3C[C@H](O)[C@@H](O)[C@H]3O)c2n1 | > 200 | 1.1
CC(O)CSc1nc(N[C@@H]2C[C@H]2c2ccc(F)c(F)c2)c2nnn([C@@H]3C[C@H](OCCO)[C@@H](O)[C@H]3O)c2n1 (stereo partly specified) | > 200 | 1.7
CCCSc1nc(NCCc2ccc(F)c(F)c2)c2nnn([C@@H]3C[C@H](OCCO)[C@@H](O)[C@H]3O)c2n1 | > 200 | 1.1
O[C@@H]1[C@H](O)[C@@H](O)C[C@H]1n1nnc2c(N[C@@H]3C[C@H]3c3ccc(F)c(F)c3)ncnc21 | > 200 | 1
OCCCSc1nc(N[C@@H]2C[C@H]2c2ccc(F)c(F)c2)c2nnn([C@@H]3C[C@H](O)[C@@H](O)[C@H]3O)c2n1 | > 200 | 2.7
CCCSc1nc(NC2CC2)c2nnn([C@@H]3C[C@H](OCCO)[C@@H](O)[C@H]3O)c2n1 | > 200 | 2.6
CCCSc1nc(N[C@@H]2C[C@H]2c2ccc(F)c(F)c2)c2nnn([C@@H]3C[C@H](O)[C@@H](O)[C@H]3O)c2n1 | 25 (≈ 12 µg/mL) | 4.8
CC(O)CSc1nc(N)c2nnn([C@@H]3C[C@H](O)[C@@H](O)[C@H]3O)c2n1 (stereo partly specified) | > 200 | 1
OCCCSc1nc(N[C@@H]2C[C@H]2c2ccc(F)c(F)c2)c2nnn([C@@H]3C[C@H](OCCO)[C@@H](O)[C@H]3O)c2n1 | > 200 | 1
C[C@@H](O)CSc1nc(N[C@@H]2C[C@H]2c2ccc(F)c(F)c2)c2nnn([C@@H]3C[C@H](O)[C@@H](O)[C@H]3O)c2n1 | > 200 | 6.2
CCSc1nc(N[C@@H]2C[C@H]2c2ccc(F)c(F)c2)c2nnn(CC)c2n1 | > 200 | 0.91
Nc1nc(SCCCO)nc2c1nnn2[C@@H]1C[C@H](O)[C@@H](O)[C@H]1O | > 200 | 1
CCCSc1nc(N)c2nnn([C@@H]3C[C@H](OCCO)[C@@H](O)[C@H]3O)c2n1 | > 200 | 1.1
O[C@@H]1[C@H](O)[C@@H](O)C[C@H]1n1nnc2c(N[C@@H]3C[C@H]3c3ccc(F)c(F)c3)nc(Cl)nc21 | > 200 | 1.1
CCCSc1nc(N[C@@H]2C[C@H]2c2ccc(F)c(F)c2)c2nnn(C)c2n1 | > 200 | 1.08
CCCSc1nc(N[C@@H]2C[C@H]2c2ccc(F)c(F)c2)c2nnn(CC)c2n1 | > 200 | 0.97
CSc1nc(N[C@@H]2C[C@H]2c2ccc(F)c(F)c2)c2nnn(C)c2n1 | > 200 | 0.94
CCCSc1nc(N[C@@H]2C[C@H]2c2ccc(F)c(F)c2)c2nnn(C3CCCC3)c2n1 | > 200 | 1
C[C@H](O)CSc1nc(N[C@@H]2C[C@H]2c2ccc(F)c(F)c2)c2nnn([C@@H]3C[C@H](O)[C@@H](O)[C@H]3O)c2n1 | > 200 | 2
CCCSc1nc(N[C@@H]2C[C@H]2c2ccc(F)c(F)c2)c2nnn([C@@H]3C[C@H](OCCO)[C@@H](O)[C@H]3O)c2n1 [TICAGRELOR] | 25 (≈ 13.1 µg/mL) | 4.3
